{"source": "paper PMC2992178", "about": "(Diabetes Care, 2010)", "key": {"[1]": {"assay": "Plasma lispro pharmacokinetics after subcutaneous injection, healthy subjects", "assay_type": "in vivo, human", "settings": "healthy subjects (n=6), 10 units s.c., mean ± SD", "outline": "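Venous blood was drawn every 10 min for 3 h, then every 20 min, after a 10-unit subcutaneous abdominal lispro dose under a euglycemic clamp. Type 2 diabetic subjects had first received an overnight IV insulin infusion. Samples went into citrate tubes with protease inhibitors, were spun at 4°C, snap-frozen and stored at −80°C. Lispro was measured by specific radioimmunoassay in duplicate. Noncompartmental analysis gave Cmax, AUC0-∞, Cl and dose ratios; non-normal data were log-transformed.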"}, "[2]": {"assay_type": "in vivo, human", "settings": "for AUC0-∞/D, AUC0-∞ to dose ratio / Cmax/D, Cmax to dose ratio / Cl, clearance / Mean resistance time / Vz, volume of distribution / Cmax, maximum plasma concentration / Tmax, time to maximal concentration / t½, half-life: obese type 2 diabetes (n=7), mean ± SD; for Cl, clearance / Mean resistance time / Vz, volume of distribution / t½, half-life: noncompartmental; for Cmax, maximum plasma concentration / Tmax, time to maximal concentration: plasma RIA; for t½, half-life: plasma"}, "[3]": {"system": "healthy subjects", "assay": "Euglycemic clamp", "assay_type": "in vivo, human", "settings": "10 units s.c.", "outline": "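Healthy volunteers fasted overnight from 8:00 p.m., then received a single 10-unit lispro dose by pen with an 8-mm needle. It went into abdominal subcutaneous fat 8 cm above the umbilicus and 10 cm from the midline. Plasma glucose was read every 5 min and clamped at 5–6 mmol/l with IV 20% dextrose for 8 h. GIRmax, tGIRmax and GItot came from GIR–time data; GIR was also plotted against plasma lispro concentration.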"}, "[4]": {"system": "obese subjects with type 2 diabetes", "assay": "Euglycemic clamp", "assay_type": "in vivo, human", "settings": "obese type 2 diabetes"}}, "note": "Like-named read-outs stand apart in the source and are kept apart here."}
{"substance": "lispro", "values": [{"measurement": "AUC0-∞/D, AUC0-∞ to dose ratio", "setting": "[1]", "value": "1.190 ± 0.302", "unit": "min/L"}, {"measurement": "Cmax/D, Cmax to dose ratio", "setting": "[1]", "value": "0.0091 ± 0.0007", "unit": "L"}, {"measurement": "Cl, clearance", "setting": "[1]; noncompartmental", "value": "0.88 ± 0.21", "unit": "L/min"}, {"measurement": "Mean resistance time", "setting": "[1]; noncompartmental", "value": "119 ± 21", "unit": "min"}, {"measurement": "Vz, volume of distribution", "setting": "[1]; noncompartmental", "value": "67 ± 16", "unit": "L"}, {"measurement": "Cmax, maximum plasma concentration", "setting": "[1]; plasma RIA", "value": "0.523 ± 0.042", "unit": "nM"}, {"measurement": "Tmax, time to maximal concentration", "setting": "[1]; plasma RIA", "value": "0.805 ± 0.0683", "unit": "h"}, {"measurement": "AUC0-∞, area under the lispro plasma concentration curve", "setting": "[1]; plasma RIA, noncompartmental", "value": "68,462 ± 17,346 pmol/min/l"}, {"measurement": "t½, half-life", "setting": "[1]; plasma, noncompartmental", "value": "1.12 ± 0.25", "unit": "h"}, {"measurement": "Cmax/D lower in subjects with type 2 diabetes than in healthy subjects", "setting": "[2]; 10 units s.c., P < 0.001", "value": 41, "unit": "%"}, {"measurement": "AUC0-∞/D, AUC0-∞ to dose ratio", "setting": "[2]; 10 units s.c.", "value": "1.056 ± 0.264", "unit": "min/L"}, {"measurement": "Cmax/D, Cmax to dose ratio", "setting": "[2]; 10 units s.c.", "value": "0.0054 ± 0.0005", "unit": "L"}, {"measurement": "Cl, clearance", "setting": "[2]; 10 units s.c.", "value": "0.99 ± 0.22", "unit": "L/min"}, {"measurement": "Mean resistance time", "setting": "[2]; 10 units s.c.", "value": "180 ± 65", "unit": "min"}, {"measurement": "Vz, volume of distribution", "setting": "[2]; 10 units s.c.", "value": "118 ± 34", "unit": "L"}, {"measurement": "Cmax, maximum plasma concentration", "setting": "[2]; 10 units s.c.", "value": "310 ± 28", "unit": "pmol/L"}, {"measurement": "Tmax, time to maximal concentration", "setting": "[2]; 10 units s.c.", "value": "0.928 ± 0.233", "unit": "h"}, {"measurement": "t½, half-life", "setting": "[2]; 10 units s.c.", "value": "1.67 ± 0.567", "unit": "h"}, {"measurement": "AUC0-∞/D, AUC0-∞ to dose ratio", "setting": "[2]; 30 units s.c.", "value": "1.140 ± 0.188", "unit": "min/L"}, {"measurement": "Cmax/D, Cmax to dose ratio", "setting": "[2]; 30 units s.c.", "value": "0.0047 ± 0.0012", "unit": "L"}, {"measurement": "Cl, clearance", "setting": "[2]; 30 units s.c.", "value": "0.90 ± 0.14", "unit": "L/min"}, {"measurement": "Mean resistance time", "setting": "[2]; 30 units s.c.", "value": "196 ± 30", "unit": "min"}, {"measurement": "Vz, volume of distribution", "setting": "[2]; 30 units s.c.", "value": "104 ± 53", "unit": "L"}, {"measurement": "Cmax, maximum plasma concentration", "setting": "[2]; 30 units s.c.", "value": "808 ± 218 ^‖ pmol/l"}, {"measurement": "Tmax, time to maximal concentration", "setting": "[2]; 30 units s.c.", "value": "1.48 ± 0.365", "unit": "h"}, {"measurement": "t½, half-life", "setting": "[2]; 30 units s.c.", "value": "1.62 ± 0.633", "unit": "h"}, {"measurement": "AUC0-∞/D, AUC0-∞ to dose ratio", "setting": "[2]; 50 units s.c.", "value": "1.296 ± 0.208", "unit": "min/L"}, {"measurement": "Cmax/D, Cmax to dose ratio", "setting": "[2]; 50 units s.c.", "value": "0.0046 ± 0.0012", "unit": "L"}, {"measurement": "Cl, clearance", "setting": "[2]; 50 units s.c.", "value": "0.79 ± 0.13", "unit": "L/min"}, {"measurement": "Mean resistance time", "setting": "[2]; 50 units s.c.", "value": "236 ± 49", "unit": "min"}, {"measurement": "Vz, volume of distribution", "setting": "[2]; 50 units s.c.", "value": "107 ± 46", "unit": "L"}, {"measurement": "Cmax, maximum plasma concentration", "setting": "[2]; 50 units s.c.", "value": "1,313 ± 346 ^‖ ^# pmol/l"}, {"measurement": "t½, half-life", "setting": "[2]; 50 units s.c.", "value": "2.27 ± 1.2", "unit": "h"}, {"measurement": "delay of Tmax", "setting": "[2]; obese type 2 diabetes, 50 units versus 10 units, P < 0.001", "value": 1.23, "unit": "h"}, {"measurement": "average difference between Tmax and tGIRmax", "setting": "[3]", "value": 0.317, "unit": "h"}, {"measurement": "initial GIR response", "setting": "[3]; at insulin concentrations nearing 40 pmol/l", "value": 2.22, "unit": "mg/kg/min"}, {"measurement": "GIRmax as % of the value measured in healthy subjects", "setting": "[4]; 10 units s.c., P < 0.0001", "value": 7, "unit": "%"}, {"measurement": "GItot as % of the value measured in healthy subjects", "setting": "[4]; 10 units s.c., P < 0.0001", "value": 4, "unit": "%"}, {"measurement": "prolongation of tGIRmax versus healthy subjects", "setting": "[4]; 10 units s.c., P < 0.0001", "value": 1, "unit": "h"}, {"measurement": "average difference between Tmax and tGIRmax", "setting": "[4]; 10 units s.c., P < 0.0007 versus healthy", "value": 1.23, "unit": "h"}, {"measurement": "average difference between Tmax and tGIRmax", "setting": "[4]; 30 units s.c.", "value": 1.43, "unit": "h"}, {"measurement": "average difference between Tmax and tGIRmax", "setting": "[4]; 50 units s.c.", "value": 1.92, "unit": "h"}]}
